SMILES strings stand for the structures. Calls of active or inactive are those of the source.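 The calls were made as follows: active = inhibition of 50% or more of probe labeling of the enzyme band; inactive = inhibition below 50%.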

For the assay, the target named is Diacylglycerol lipase-beta (Mus musculus) (UniProt Q91WC9). Description: blocking of probe labeling on DAGLb – biochemical, gel-based fluorescence, overexpressed mouse, set 2, late-stage follow-up (AID 602299). As to conditions: HEK293T membrane overexpressed mouse DAGLb, gel ABPP fluorescence; at 10 µM; stronger effect = higher value. In a few lines: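 Material: membrane proteome of HEK293T cells transiently overexpressing mouse DAGLb; input: 0.3 mg/mL membrane protein; reagent: HT-01 probe, 1 µM; controls: DMSO-only high, gel background low; signal: reducing SDS-PAGE with in-gel fluorescence; times: 30 min compound pre-incubation then 30 min probe labeling, 37 °C; read-out basis: % inhibition from band optical density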
Chain of Diacylglycerol lipase-beta (Mus musculus) (Q91WC9 whole entry, looked up): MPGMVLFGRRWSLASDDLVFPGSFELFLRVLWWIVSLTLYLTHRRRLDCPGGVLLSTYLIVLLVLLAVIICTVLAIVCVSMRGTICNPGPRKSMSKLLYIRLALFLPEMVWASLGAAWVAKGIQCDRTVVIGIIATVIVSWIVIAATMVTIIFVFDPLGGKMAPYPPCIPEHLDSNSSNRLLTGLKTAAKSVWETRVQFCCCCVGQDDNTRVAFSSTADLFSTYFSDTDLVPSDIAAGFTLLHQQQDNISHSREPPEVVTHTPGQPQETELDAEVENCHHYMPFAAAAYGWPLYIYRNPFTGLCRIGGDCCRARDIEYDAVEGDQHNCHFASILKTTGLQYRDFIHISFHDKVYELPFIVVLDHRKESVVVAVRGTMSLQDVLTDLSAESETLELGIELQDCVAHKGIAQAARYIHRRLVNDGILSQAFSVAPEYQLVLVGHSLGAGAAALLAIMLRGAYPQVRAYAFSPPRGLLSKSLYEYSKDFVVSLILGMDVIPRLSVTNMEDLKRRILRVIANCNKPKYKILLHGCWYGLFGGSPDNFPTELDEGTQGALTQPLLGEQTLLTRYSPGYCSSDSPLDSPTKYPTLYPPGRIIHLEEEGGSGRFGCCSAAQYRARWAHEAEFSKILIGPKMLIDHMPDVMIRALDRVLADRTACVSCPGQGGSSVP
What is called inhibition is how much of the control response was suppressed. On to `COc1ccc(-c2ccc(-c3cn(C(=O)N4CCCCC4c4ccccc4)nn3)cc2)cc1` (stereo not drawn), for which the inhibition is 11% (inactive).
With `COc1ccccc1-c1ccc(-c2cn(C(=O)N3CCC(Cc4ccccc4)CC3)nn2)cc1`, the inhibition is 98%.
With `COc1ccccc1-c1ccc(-c2cn(C(=O)N3CCCCC3c3ccccc3)nn2)cc1` (stereo not drawn), the inhibition was 64%.
To `O=C(N1CCCCC1c1ccccc1)n1cc(C(O)(c2ccccc2)c2ccccc2)nn1` (stereo not drawn) belongs 39% (inactive); to `COc1ccccc1-c1ccc(-c2cn(C(=O)N3CCCC(Cc4ccccc4)C3)nn2)cc1` (stereo not drawn), 99%.
As for `O=C(N1CCCCC1CCc1ccccc1)n1cc(-c2ccc(-c3ccccc3)cc2)nn1` (stereo not drawn), the figure is 59%; as for `O=C(N1CCCCC1c1ccccc1)n1cc(-c2ccc(-c3ccccc3)cc2)nn1` (stereo not drawn), 50%.
Take `COc1ccccc1-c1ccc(-c2cn(C(=O)N3CCCCC3CCc3ccccc3)nn2)cc1` (stereo not drawn): the inhibition is 69%.

Source of the values: PubChem BioAssay AID602299 (The Scripps Research Institute Molecular Screening Center, 2012).
